Screening data deposited in PubChem BioAssay by several laboratories.
A selection: hits, their analogues and other compounds. The true share with any hit is near 3.7%.
EBI2 block: antagonists of human EBI2 receptor. P32249. EBI2 beta-arrestin recruitment, luminescence, 7a,25-OHC stimulated. inhibition, % at 5 µM. hit rate 0.81% among 360,000. AID 651636; in the data active means inhibition above about 38%;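 further: enzyme fragment complementation signal reports receptor beta-arrestin coupling in cells; 0% = agonist plus DMSO wells and 100% = wells without agonist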
Exocytosis inh: lytic granule exocytosis inhibition; inhibition, % at 10 µM; TALL-104 LAMP-1 surface exposure, flow cytometry; cells stimulated with thapsigargin and PMA; hit rate 0.66% among 360,000;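 active means inhibition above about 55%, limit read from the data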
Myeloid diff 2: compounds promoting myeloid differentiation; ER-HoxA9 myeloid progenitors, lysozyme-GFP differentiation, flow cytometry; calls only at 10 µM; hit rate 1% among 360,000;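 active means normalized GFP-positive differentiation at or above the plate's own cutoff, the solvent-only control mean plus 3 SD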;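 further: cells exposed to compound for four days before flow analysis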
MC4R ag barr: agonists of human melanocortin 4 receptor (MC4R) beta-arrestin; P32245; U2OS MC4R beta-arrestin complementation, luminescence; percent of melanotan II response, DMSO zero; activation, % at 8.9 µM; hit rate 0.98% among 360,000; AID 540308;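 active means activation above a per-plate cutoff, the mean activation of sample wells on that plate plus 3 SD, cut at about 8% in these data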
Target sequence (P32245 whole entry, looked up): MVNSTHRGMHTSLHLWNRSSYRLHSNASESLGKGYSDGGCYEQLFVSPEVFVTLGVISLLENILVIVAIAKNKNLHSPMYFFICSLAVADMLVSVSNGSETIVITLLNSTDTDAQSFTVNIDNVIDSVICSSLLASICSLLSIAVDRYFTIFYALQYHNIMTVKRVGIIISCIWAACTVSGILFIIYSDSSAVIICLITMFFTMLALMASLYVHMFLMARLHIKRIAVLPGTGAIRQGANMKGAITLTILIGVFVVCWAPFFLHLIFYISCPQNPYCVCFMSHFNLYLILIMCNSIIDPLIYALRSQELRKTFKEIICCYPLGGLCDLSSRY
MC4R antag cAMP: blocks human MC4R cAMP signaling | P32245 | MC4R-expressing cells, MTII-stimulated cAMP, LANCE TR-FRET | inhibition, % at 6.5 µM | hit rate 0.48% among 360,000 | AID 540295;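 active means inhibition above its plate's cutoff, the mean of tested wells on that plate plus 3 SD, cut at about 29% in these data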;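 further: 0% = Melanotan II alone and 100% = Melanotan II plus saturating MCL0020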
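Material: U2OS-MC4R stable cell line | Reagent: Melanotan II challenge after compound preincubation | Doses: One concentration, 6.5 µM nominal | Incubation: 30-min compound preincubation, 1-h Melanotan II challenge, 1-h detection, room temperature | Signal: TR-FRET cAMP assay | Replicates: One well per compound, no replicates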
Myeloid diff CP1: myeloid differentiation induction | calls only | shares compounds with Myeloid diff 2 | ER-HoxA9 myeloid progenitors, GFP/Mac1 double-positive flow | AID 651706 | hit rate 2% among 2,300;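 active means share of green or green-and-red cells above 9 and 9% in run 1 or 4 and 3% in run 2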
GFP autofluor: compound fluorescence in myeloid differentiation counter-screen; ER-HoxA9 myeloid progenitors, no estrogen, GFP autofluorescence flow cytometry; vehicle wells 0%, positive control 100%; hit rate 7.4% among 2,300; fluorescence response, % (concentration not given with the values); shares compounds with Myeloid diff 2;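 active means over 5% cells positive for green fluorescent reporter, or over 2% positive for both it and APC stain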;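 further: range taken on the double positive population between DMSO and positive control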
Active calls of the source: *; i = inactive; ? = inconclusive; · = no result shown; + = active, no number.

SMILES	EBI2 block	Exocytosis inh	Myeloid diff 2	MC4R ag barr	MC4R antag cAMP	Myeloid diff CP1	GFP autofluor
Cc1ccc(-c2c(C#N)c(N)n3c(nc4ccccc43)c2C#N)cc1	-14.0	6.8	i	2.8	5.8	·	·
CCc1ccccc1NC(=O)CNCC(=O)Nc1ccccc1CC	-2.7	-1.7	+	-0.1	-1.5	i	0.4
N=c1c2c(n(Cc3ccccc3)c3c1CCC3)CCC2	8.6	-2.7	+	2.3	-1.0	i	0.0
CCCCN(C(=O)c1ccc(-c2ccc([N+](=O)[O-])cc2)o1)c1c(N)n(CCCC)c(=O)[nH]c1=O	1.0	15.5	·	-2.9	5.7	·	·
Cc1ccc(NC(=O)c2ccc(=O)[nH]c2)cc1S(=O)(=O)N1CCCCC1	-2.9	4.1	i	2.5	2.0	i	0.3
CC(OC(=O)/C=C/c1ccc2ccccc2n1)C(=O)Nc1ccc(S(N)(=O)=O)cc1 (centres undefined)	-18.4	3.1	i	-1.4	8.7	i	0.4
COc1cc(OC)c2c(-c3cccc(-c4ccc(O)cc4)c3)cc(=O)oc2c1	10.5	2.3	+	-1.3	-11.8	i	4.9
CCC(Cc1c(I)cc(I)c(N)c1I)C(=O)O (centres undefined)	8.4	-2.2	i	0.8	8.8	·	·
CCc1nc2ccc(C(=O)NCCc3ccc(OC)cc3)cc2nc1CC	2.6	12.0	i	0.4	-8.6	i	0.2
Cc1ccc(-c2csc3ncnc(Nc4ccc(C(=O)O)cc4)c23)cc1	3.1	13.8	i	5.1	7.4	·	·
CCN(CC)CC(=O)N1CCCC(N2CCN(c3cccc(C(F)(F)F)c3)CC2)C1 (centres undefined)	-0.8	-0.4	i	-0.4	9.2	·	·
O=[N+]([O-])c1ncccc1Oc1nc(-c2cccnc2)nc2ccccc12	-1.4	-3.8	i	-1.7	-4.4	·	·
Cc1cc(C(=O)NC2CCCc3c2cnn3-c2cccc(C)c2C)n(C)n1 (centres undefined)	-21.4	15.9	+	3.9	8.1	i	0.0
COc1cc(CNc2ccc(N3CCN(C(C)=O)CC3)cc2)ccc1OCc1ccc(F)cc1	7.8	1.4	i	4.2	-12.0	i	0.4
CC(C)OC(=O)NC(C)(C)COC(=O)Nc1cccc(Cl)c1	27.0	12.7	i	1.2	-1.5	i	0.0
COc1ccccc1C(=O)NCCC(=O)N1CC(=O)Nc2ccccc21	-1.7	1.0	+	0.7	2.1	i	0.3
CC(=O)Nc1ccc(-c2ccnc3c2CC(C(=O)Nc2cccc(N(C)C)c2)O3)cc1 (centres undefined)	-6.2	-5.1	+	0.9	-7.5	i	0.0
N#CCCN(C(=O)COC(=O)CCc1c[nH]c2ccccc12)c1ccccc1	0.0	0.9	i	-2.0	7.0	·	·
CCOCc1c(C(=O)Nc2ccccc2N2CCN(C)CC2)oc2ccccc12	12.6	3.0	i	-2.6	2.4	·	·
Cc1ccc2c(c1)CCO[C@@]21O[C@H](CCO)C[C@H](O)[C@H]1O	1.6	-2.2	i	-2.1	1.0	·	·
O=C1CCCCC1C(Nc1ccc(Br)cc1)c1ccccc1 (centres undefined)	-1.7	2.6	i	1.3	5.9	·	·
COCC(C)NCc1cccc(OC)c1OC (centres undefined)	7.3	0.5	i	2.1	17.8	i	0.3
CN(c1ccc(C(=O)NCc2ccc3c(c2)OCO3)cc1)S(=O)(=O)c1ccccc1	34.7	-7.0	i	-1.3	11.7	i	0.6
COc1ccc([N+](=O)[O-])cc1CN1CCN(c2ncc(Cc3ccccc3)cn2)CC1	7.8	10.0	i	·	·	·	·
Cc1c(/C(O)=C2\C(=O)C(=O)N(CCN(C)C)C2c2ccccc2)cnn1-c1ccccc1 (centres undefined)	9.4	-0.4	i	-1.5	4.3	·	·
SMILES	EBI2 block	Exocytosis inh	Myeloid diff 2	MC4R ag barr	MC4R antag cAMP	Myeloid diff CP1	GFP autofluor
O=C(O)COc1ccc(C(=O)Cc2ccc3c(c2)OCCCO3)c(O)c1	-5.2	3.7	i	-0.3	17.8	i	0.2
Cc1ccc(-c2cnc3c(c2)C(=O)N([C@H](C)CO)C[C@@H](C)[C@@H](CN(C)C(=O)Cc2ccccc2)O3)cc1	2.8	-4.6	i	0.8	14.3	i	0.3
Cc1ccc(N(C(=O)CCC(=O)Nc2cc(C)on2)C(C(=O)NC2CCCC2)c2cccs2)cc1 (centres undefined)	7.3	-1.6	i	-0.3	16.2	·	·
Oc1cccc(Nc2nc(O)c(/C=C3\C=Nc4ccccc43)s2)c1	5.2	31.0	+	3.1	-3.1	i	0.0
CN=C1SC(CC(=O)Nc2cccc(C(F)(F)F)c2)C(=O)N1C (centres undefined)	-22.9	-2.2	i	1.2	-4.1	i	0.0
CCCCCC(=O)N1C[C@@H](O)[C@H](n2cc(-c3ccc(F)cc3)nn2)C[C@@H]1c1ccc(OC)cc1	21.0	-4.6	i	-2.5	2.1	i	0.7
O=C(CNC(=O)c1ccc(=O)[nH]c1)Nc1ccc(F)c(F)c1	-4.2	-1.5	+	-0.8	8.8	i	0.5
O=C(OCc1ccccc1)N1CCC2CC1c1cc(Cl)ccc12 (centres undefined)	9.5	1.8	?	1.3	10.2	i	0.3
O=C(NC(=S)Nc1ccc(Cc2ccncc2)cc1)c1ccccc1	7.4	21.2	+	-0.7	6.2	i	5.4*
N#CCCN(Cc1ccccc1)C(=O)CCC(=O)c1ccc(F)cc1	-2.8	-0.7	i	-0.4	-0.7	·	·
Cc1cc(C)nc(Nc2nc3ccccc3o2)n1	1.3	-5.8	i	-0.3	1.6	·	·
O=C1CC(C(=O)N2CCCc3ccccc32)CN1c1ccc(Cl)cc1 (centres undefined)	10.3	5.4	i	-1.7	12.3	i	0.3
C=CCn1c(-c2ccccc2)nc2nc3ccccc3nc21	0.5	-0.1	i	-1.6	-3.2	·	·
Cc1ccc(-n2ncc(-c3nnc(SCC(=O)NC4CCCC4)o3)c2N)cc1C	5.0	0.3	i	-1.1	3.5	i	0.5
COc1ccc(-n2c(Cc3cccn3C)nnc2SCC(=O)Nc2nc(C)cs2)cc1	6.6	0.0	i	-0.1	7.6	i	0.3
CCc1ccc(NC(=O)CS(=O)CC(=O)Nc2ccc(N3CCOCC3)cc2)cc1 (centres undefined)	0.3	-3.7	i	2.5	11.8	·	·
CC(=O)N(C1=C(N)C(=O)c2ccccc2C1=O)C(C)C	-9.5	0.5	i	-1.2	8.4	·	·
CCOC(=O)C1(Nc2nccs2)Sc2ccccc2NC1=O (centres undefined)	6.4	-2.3	+	-0.9	2.8	i	0.4
